ChEMBL document CHEMBL1126061, “Cyclic RGD peptide analogues as antiplatelet antithrombotics” (J Med Chem, 1992)
*1 amine or outer side, *2 acyl side, *3 side chain or, on linkers, in order; H or OH if unused. Where a SMILES comes first, the peptide text is derived from it. Bridges are numbered along the chain shown (N, C = ends). [ ]: non-standard residue; d: D form. Cys(O)(CH2CO) = O=C([C@H](C[S+]([O-])CC(=O)[*:3])N[*:1])[*:2]

How the values were obtained:
[1] = molecular target: T1, Integrin alpha-IIb/beta-3 (Homo sapiens, UniProt P05106+P08514); test: The compound was tested for the inhibition of fibrinogen receptor; type: protein-complex assay
T1 sequence (P05106 27-788 limits assumed): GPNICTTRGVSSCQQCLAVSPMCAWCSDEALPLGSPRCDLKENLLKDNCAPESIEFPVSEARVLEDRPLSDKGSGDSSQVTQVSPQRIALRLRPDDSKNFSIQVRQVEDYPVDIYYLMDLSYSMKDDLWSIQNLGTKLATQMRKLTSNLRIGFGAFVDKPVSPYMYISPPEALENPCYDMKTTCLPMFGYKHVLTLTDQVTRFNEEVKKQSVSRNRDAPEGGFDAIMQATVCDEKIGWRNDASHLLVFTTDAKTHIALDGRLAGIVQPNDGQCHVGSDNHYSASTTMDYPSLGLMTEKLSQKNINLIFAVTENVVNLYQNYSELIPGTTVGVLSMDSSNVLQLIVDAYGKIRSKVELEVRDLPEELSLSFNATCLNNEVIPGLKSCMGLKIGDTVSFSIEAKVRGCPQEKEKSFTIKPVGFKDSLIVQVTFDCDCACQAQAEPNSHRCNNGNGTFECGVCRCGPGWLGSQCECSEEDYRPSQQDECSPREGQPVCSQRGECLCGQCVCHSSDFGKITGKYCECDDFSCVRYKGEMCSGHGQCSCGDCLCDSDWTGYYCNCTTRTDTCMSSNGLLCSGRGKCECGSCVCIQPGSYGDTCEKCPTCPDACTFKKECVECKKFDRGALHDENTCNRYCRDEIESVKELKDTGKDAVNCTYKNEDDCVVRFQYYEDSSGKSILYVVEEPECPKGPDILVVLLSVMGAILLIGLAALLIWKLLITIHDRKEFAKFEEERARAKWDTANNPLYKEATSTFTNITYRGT
T1 sequence (P08514 32-887 limits assumed): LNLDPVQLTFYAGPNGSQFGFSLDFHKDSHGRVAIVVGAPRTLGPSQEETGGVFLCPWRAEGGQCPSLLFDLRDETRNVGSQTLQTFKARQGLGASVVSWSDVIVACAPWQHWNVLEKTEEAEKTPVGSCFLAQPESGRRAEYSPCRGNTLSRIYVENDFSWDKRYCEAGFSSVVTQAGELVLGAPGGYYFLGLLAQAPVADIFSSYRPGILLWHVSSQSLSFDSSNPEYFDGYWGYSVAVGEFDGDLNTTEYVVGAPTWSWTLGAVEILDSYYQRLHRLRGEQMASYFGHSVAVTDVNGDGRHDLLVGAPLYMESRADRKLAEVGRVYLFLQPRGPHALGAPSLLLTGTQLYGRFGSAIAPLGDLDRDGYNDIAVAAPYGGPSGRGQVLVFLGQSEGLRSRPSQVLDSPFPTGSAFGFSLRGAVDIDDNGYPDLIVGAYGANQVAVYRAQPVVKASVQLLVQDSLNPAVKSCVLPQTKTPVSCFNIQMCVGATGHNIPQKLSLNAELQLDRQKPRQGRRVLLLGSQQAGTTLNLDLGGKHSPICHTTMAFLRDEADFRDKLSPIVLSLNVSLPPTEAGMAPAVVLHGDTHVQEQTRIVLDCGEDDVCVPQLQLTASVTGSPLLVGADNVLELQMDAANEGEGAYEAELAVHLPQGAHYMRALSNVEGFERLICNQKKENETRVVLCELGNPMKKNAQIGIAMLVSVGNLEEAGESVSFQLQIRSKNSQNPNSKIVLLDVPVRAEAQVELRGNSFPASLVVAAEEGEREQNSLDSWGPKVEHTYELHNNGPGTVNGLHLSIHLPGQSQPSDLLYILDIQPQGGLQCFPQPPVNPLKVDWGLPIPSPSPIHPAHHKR
T1 sequence (P08514 891-1039 limits assumed): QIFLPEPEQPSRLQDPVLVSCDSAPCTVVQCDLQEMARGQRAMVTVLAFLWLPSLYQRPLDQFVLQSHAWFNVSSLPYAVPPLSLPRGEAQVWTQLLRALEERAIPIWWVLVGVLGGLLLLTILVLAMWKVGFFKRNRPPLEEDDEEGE
Method in brief: (§1)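 Solid-phase ELISA: human fibrinogen (10 µg/mL) coated, BSA-blocked; samples plus purified human platelet GPIIbIIIa (40 µg/mL) incubated 1 h at room temperature. Bound receptor detected with anti-GPIIbIIIa antibody AP3 (1 µg/mL, 1 h), then goat anti-mouse HRP (1 h); OPD/H2O2 at pH 5, stopped with H2SO4, absorbance 492-405 nm. IC50 from four-parameter fit; n ≥ 3.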

[2] = molecular target: T1, Integrin alpha-IIb/beta-3; test: Inhibition of Fibrinogen binding to Fibrinogen receptor; type: protein-complex assay; method in brief: as §1

SMILES	IC50 [1] [nM]	IC50 [2] [nM]
N=C(N)NCCC[C@@H]1NC(=O)[C@H](Cc2ccccc2)NC(=O)C[S+]([O-])C[C@@H](C(=O)O)NC(=O)[C@H](CC(=O)O)NC(=O)CNC1=O (some centres not stated)	6.6	16
N=C(N)NCCC[C@@H]1NC(=O)[C@@H](Cc2ccccc2)NC(=O)C[S+]([O-])C[C@@H](C(=O)O)NC(=O)[C@H](CC(=O)O)NC(=O)CNC1=O (some centres not stated)	5.6	33
N=C(N)NCCC[C@@H]1NC(=O)[C@H](CCCCN)NC(=O)C[S+]([O-])C[C@@H](C(=O)O)NC(=O)[C@H](CC(=O)O)NC(=O)CNC1=O (some centres not stated) (KRGD[Cys(O)(CH2CO)]-OH; lactam N-5)	2.6	14
C[C@@H](O)[C@@H]1NC(=O)C[S+]([O-])C[C@@H](C(=O)O)NC(=O)[C@H](CC(=O)O)NC(=O)CNC(=O)[C@H](CCCN=C(N)N)NC1=O (stereo in doubt; 71A)	1.8	
C[C@@H](O)[C@@H]1NC(=O)C[S+]([O-])C[C@@H](C(=O)O)NC(=O)[C@H](CC(=O)O)NC(=O)CNC(=O)[C@H](CCCN=C(N)N)NC1=O (stereo in doubt; 71B)	10	
N=C(N)NCCC[C@@H]1NC(=O)[C@H](CCC(=O)O)NC(=O)C[S+]([O-])C[C@@H](C(=O)O)NC(=O)[C@H](CC(=O)O)NC(=O)CNC1=O (stereo in doubt; 73A)	4.7	
N=C(N)NCCC[C@@H]1NC(=O)[C@H](CCC(=O)O)NC(=O)C[S+]([O-])C[C@@H](C(=O)O)NC(=O)[C@H](CC(=O)O)NC(=O)CNC1=O (stereo in doubt; 73B)	68	
C[C@@H]1NC(=O)CSC[C@@H](C(=O)O)NC(=O)[C@H](CC(=O)O)NC(=O)CNC(=O)[C@H](CCCNC(=N)N)NC1=O ({CH2CO}-ARGDC-OH; thioether N-5)	2.5	
N=C(N)NCCC[C@@H]1NC(=O)CNC(=O)CSC[C@@H](C(N)=O)NC(=O)[C@H](CC(=O)O)NC(=O)CNC1=O ({CH2CO}-GRGDC-NH2; thioether N-5)	12	
N=C(N)NCCC[C@@H]1NC(=O)CNC(=O)CSC[C@@H](C(=O)O)NC(=O)[C@H](CC(=O)O)NC(=O)CNC1=O ({CH2CO}-GRGDC-OH; thioether N-5)	4.2	
N=C(N)NCCC[C@@H]1NC(=O)[C@H](CC(N)=O)NC(=O)CSC[C@@H](C(=O)O)NC(=O)[C@H](CC(=O)O)NC(=O)CNC1=O ({CH2CO}-NRGDC-OH; thioether N-5)	2.7	
N=C(N)NCCC[C@@H]1NC(=O)[C@@H]2CCCN2C(=O)CSC[C@@H](C(=O)O)NC(=O)[C@H](CC(=O)O)NC(=O)CNC1=O ({CH2CO}-PRGDC-OH; thioether N-5)	1	
N=C(N)NCCC[C@@H]1NC(=O)CSC[C@@H](C(=O)O)NC(=O)[C@H](CC(=O)O)NC(=O)CNC1=O ({CH2CO}-RGDC-OH; thioether N-4)	132	
N=C(N)NCCC[C@@H]1NC(=O)[C@H](Cc2ccc(O)cc2)NC(=O)CSC[C@@H](C(N)=O)NC(=O)[C@H](CC(=O)O)NC(=O)CNC1=O ({CH2CO}-YRGDC-NH2; thioether N-5)	2.5	
N=C(N)NCCC[C@@H]1NC(=O)[C@H](Cc2ccc(O)cc2)NC(=O)CSC[C@@H](C(=O)O)NC(=O)[C@H](CC(=O)O)NC(=O)CNC1=O ({CH2CO}-YRGDC-OH; thioether N-5)	1.5	
C[C@H]1NC(=O)CSC[C@@H](C(=O)O)NC(=O)[C@H](CC(=O)O)NC(=O)CNC(=O)[C@H](CCCNC(=N)N)NC1=O ({CH2CO}-[dA]RGDC-OH; thioether N-5)	9.5	
N=C(N)NCCC[C@@H]1NC(=O)[C@@H](CC(N)=O)NC(=O)CSC[C@@H](C(=O)O)NC(=O)[C@H](CC(=O)O)NC(=O)CNC1=O ({CH2CO}-[dN]RGDC-OH; thioether N-5)	35	
N=C(N)NCCC[C@@H]1NC(=O)[C@H]2CCCN2C(=O)CSC[C@@H](C(=O)O)NC(=O)[C@H](CC(=O)O)NC(=O)CNC1=O ({CH2CO}-[dP]RGDC-OH; thioether N-5)	11.4	
N=C(N)NCCC[C@@H]1NC(=O)[C@@H](Cc2ccc(O)cc2)NC(=O)CSC[C@@H](C(=O)O)NC(=O)[C@H](CC(=O)O)NC(=O)CNC1=O ({CH2CO}-[dY]RGDC-OH; thioether N-5)	20	
